Source: ChEMBL document CHEMBL1134907, “An improved synthesis of the C-linked glucuronide of N-(4-hydroxyphenyl)retinamide” (Bioorg Med Chem Lett, 2002)
pKi: −log10 of the molar value.

Key:
Rattus norvegicus [1] = assay: Final DMBA-induced mammary tumor volume in rat after retinoid treatment at 2 mmol/kg diet; assay type: functional
How it was run: (§1)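 Rats bearing mammary tumors induced by dimethylbenz[a]anthracene (DMBA) 50 days earlier were fed the treatment retinoid in the diet for 10 days. Each group had three tumor-bearing rats, which were killed after the 10 days. Every tumor on each rat was measured to estimate the mean tumor volume for the group.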

Rattus norvegicus [2] = organism: Rattus norvegicus; assay: Percentage change in DMBA-induced mammary tumor in rats; no new tumors, partial regression in 10/10 tumors; assay type: functional; how it was run: as §1
Rattus norvegicus [3] = assay: Initial DMBA-induced mammary tumor volume in rat after retinoid treatment at 2 mmol/kg diet; assay type: functional; how it was run: as §1
RARγ = RARγ (Homo sapiens, UniProt P13631); assay: Binding affinity for retinoic acid receptor RAR gamma
RARβ = RARβ (Homo sapiens, UniProt P10826); assay: Binding affinity for retinoic acid receptor RAR beta
RARα = RARα (Homo sapiens, UniProt P10276); assay: Binding affinity for retinoic acid receptor RAR alpha
Rattus norvegicus [4] = organism: Rattus norvegicus; assay: Percentage change in DMBA-induced mammary tumor in rats;Two new tumors, partial regression in 10/14 tumors; assay type: functional; how it was run: as §1
Rattus norvegicus [5] = assay: Mean number of tumors/rat after retinoid dose of 2 mmol/kg diet; assay type: functional
Rattus norvegicus [6] = organism: Rattus norvegicus; assay: Percentage change in DMBA-induced mammary tumor in rats;no new tumors, partial regression in 6/8 tumors; assay type: functional; how it was run: as §1
Rattus norvegicus [7] = assay: Percentage of rats with tumor after retinoid dose of 2 mmol/kg diet; assay type: functional
Rattus norvegicus [8] = assay: Latency in DMBA-induced mammary tumor in rat after retinoid dose of 2 mmol/kg diet; assay type: functional

Chain of RARα (P10276 whole entry, looked up): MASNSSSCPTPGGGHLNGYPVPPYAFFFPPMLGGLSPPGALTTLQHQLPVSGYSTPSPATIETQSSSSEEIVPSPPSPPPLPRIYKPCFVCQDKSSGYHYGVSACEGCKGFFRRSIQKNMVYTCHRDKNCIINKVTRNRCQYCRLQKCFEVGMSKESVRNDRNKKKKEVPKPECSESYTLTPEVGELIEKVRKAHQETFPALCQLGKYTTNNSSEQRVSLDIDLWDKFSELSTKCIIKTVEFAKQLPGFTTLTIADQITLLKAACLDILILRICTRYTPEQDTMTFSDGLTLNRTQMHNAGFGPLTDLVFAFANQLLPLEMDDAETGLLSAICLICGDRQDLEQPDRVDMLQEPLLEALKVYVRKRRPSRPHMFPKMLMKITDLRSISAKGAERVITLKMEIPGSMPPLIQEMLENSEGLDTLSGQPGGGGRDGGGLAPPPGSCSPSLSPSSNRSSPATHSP
Chain of RARβ (P10826 whole entry, looked up): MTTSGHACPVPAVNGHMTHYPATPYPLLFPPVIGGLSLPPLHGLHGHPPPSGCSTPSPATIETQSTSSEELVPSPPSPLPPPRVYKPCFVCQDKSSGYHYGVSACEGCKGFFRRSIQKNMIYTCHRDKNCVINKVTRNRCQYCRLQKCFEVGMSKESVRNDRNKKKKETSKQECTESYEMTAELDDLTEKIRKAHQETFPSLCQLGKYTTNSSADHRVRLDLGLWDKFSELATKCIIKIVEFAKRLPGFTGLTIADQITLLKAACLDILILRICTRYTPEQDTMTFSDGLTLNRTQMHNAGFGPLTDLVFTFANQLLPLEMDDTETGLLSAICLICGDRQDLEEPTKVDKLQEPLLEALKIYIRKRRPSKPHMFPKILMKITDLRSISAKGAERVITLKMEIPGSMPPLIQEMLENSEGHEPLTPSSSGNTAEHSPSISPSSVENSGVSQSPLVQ
Chain of RARγ (P13631 whole entry, looked up): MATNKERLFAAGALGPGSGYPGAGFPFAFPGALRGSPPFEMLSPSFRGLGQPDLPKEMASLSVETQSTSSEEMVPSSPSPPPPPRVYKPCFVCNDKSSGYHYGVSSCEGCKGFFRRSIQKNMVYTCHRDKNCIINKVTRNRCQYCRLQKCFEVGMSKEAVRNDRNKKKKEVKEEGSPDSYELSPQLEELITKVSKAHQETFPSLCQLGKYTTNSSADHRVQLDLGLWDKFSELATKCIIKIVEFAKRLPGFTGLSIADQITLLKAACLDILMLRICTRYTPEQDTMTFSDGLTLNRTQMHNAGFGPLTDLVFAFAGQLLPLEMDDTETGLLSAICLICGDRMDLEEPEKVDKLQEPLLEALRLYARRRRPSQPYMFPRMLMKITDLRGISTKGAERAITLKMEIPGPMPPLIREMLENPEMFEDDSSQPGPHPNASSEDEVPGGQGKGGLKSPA

Structure (SMILES): CC1=C(/C=C/C(C)=C/C=C/C(C)=C/C(=O)O)C(C)(C)CCC1 [TRETINOIN]
- Tumor volume (Rattus norvegicus [1]): 0.56 cm*3
- Change (Rattus norvegicus [2]): -40%
- Tumor volume (Rattus norvegicus [3]): 0.94 cm*3

Structure (SMILES): CC1=C(/C=C/C(C)=C/C=C/C(C)=C/C(=O)Nc2ccc(O)cc2)C(C)(C)CCC1 [FENRETINIDE]
- Tumor volume (Rattus norvegicus [1]): 0.12 cm*3
- pKi (RARγ): < 5.22
- pKi (RARβ): < 5.55
- pKi (RARα): < 5.66
- Tumor volume (Rattus norvegicus [3]): 0.16 cm*3
- Change (Rattus norvegicus [4]): -25%

Structure (SMILES): CC1=C(/C=C/C(C)=C/C=C/C(C)=C/C(=O)Nc2ccc(CC3OC(C(=O)O)C(O)C(O)C3O)cc2)C(C)(C)CCC1 (stereo not drawn)
- Activity (Rattus norvegicus [5]): 0.36
- Tumor volume (Rattus norvegicus [1]): 0.23 cm*3
- Change (Rattus norvegicus [6]): -21%
- pKi (RARβ): < 5.22
- pKi (RARα): < 5.66
- Tumor volume (Rattus norvegicus [3]): 0.29 cm*3
- Activity (Rattus norvegicus [7]): 27%
- Mean tumor atency (Rattus norvegicus [8]): 55 days

Structure (SMILES): CC1=C(/C=C/C(C)=C/C=C/C(C)=C/C(=O)Nc2ccc(O[C@@H]3O[C@@H](C(=O)O)[C@@H](O)[C@H](O)[C@@H]3O)cc2)C(C)(C)CCC1
- Activity (Rattus norvegicus [5]): 0.71
- pKi (RARγ): < 5.22
- pKi (RARβ): < 5.55
- pKi (RARα): < 5.66
- Activity (Rattus norvegicus [7]): 57%
- Mean tumor atency (Rattus norvegicus [8]): 48 days
